What was measured:
[1] = Volume of distribution in CD-1 mouse at 1 mg/kg, iv; type: ADME, organism-based; parameters: dose 1 mg/kg, route intravenous; settings: in vivo
Outline: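 Mouse IV PK: lateral tail vein dosing, 100 μL in 3% DMSO/30% Solutol/67% PBS; trunk blood from three mice per time point over 6 h. Plasma precipitated with acetonitrile, drug quantified by LCMS/MS against internal standard; noncompartmental analysis.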

[2] = AUC in Sprague-Dawley rat at 1 mg/kg, iv; type: ADME, organism-based; parameters: dose 1 mg/kg, route intravenous; settings: plasma
Outline: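 Rat PK. IV via the lateral tail vein, 1 mL/kg in 3% DMSO/30% Solutol/67% PBS, or oral gavage at 5 mL/kg in 40% HPβCD, after an overnight fast. Serial tail-vein blood was taken into heparin over 6 h. Plasma was acetonitrile-precipitated and analysed by LC-MS/MS. Parameters were noncompartmental, n = 3, mean ± SEM.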

[3] = Cmax in rat at 30 mg/kg, po; type: ADME, organism-based; parameters: dose 30 mg/kg, route oral; settings: in vivo
Outline: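 Rat oral dose escalation at 10, 30, 55 and 100 mg/kg. Gavage at 5 mL/kg in 40% HPβCD after an overnight fast. Serial tail-vein blood was drawn into heparinized tubes. Plasma was protein-precipitated with acetonitrile and assayed by LC-MS/MS. Cmax and AUC0–12 were derived noncompartmentally; n = 2 at 10 mg/kg.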

[4] = system: Mus musculus; test: Toxicity in SCID mouse xenografted with human KARPAS299 cells expressing NPM-ALK assessed as effect on body weight at 10 to 30 mg/kg, po bid; type: organism-based, KARPAS-299; parameters: dose 10-30 mg/kg, route oral; settings: in vivo
Outline: (§1)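 Female SCID/beige mice (6–8 weeks), Karpas-299 cells implanted sc in left flank; at ~600 mm³ randomized (8–10/group), dosed orally in PEG400, 100 μL, b.i.d. for 12 days. Body weight every 2–3 days; plasma and tumor sampled 2 h after final dose, drug by LCMS/MS; Mann–Whitney rank sum statistics.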

[5] = Drug level in SCID/beige mouse tumor xenografted with human KARPAS299 cells expressing NPM-ALK at 10 mg/kg, po bid after 2 hrs post last dose by LC-MS/MS analysis; type: ADME, organism-based, Neoplasm, KARPAS-299; parameters: dose 10 mg/kg, route oral; settings: read-out: Drug uptake
Outline: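 Female SCID/beige mice, 6–8 weeks old, implanted sc in the left flank with exponentially growing Karpas-299 cells. At about 600 mm³ tumours, mice were randomized (8–10/group) and given PEG400 vehicle or compound orally b.i.d., 100 μL, for 12 days. Tumour volume (0.5236LW(L+W)/2) and body weight were recorded every 2–3 days; Mann–Whitney test. Plasma and tumour levels were measured by LC-MS/MS 2 h after the final dose, mean ± SEM.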

[6] = system: Rattus norvegicus; test: Ratio of Cmax at 10 mg/kg, po to Cmax at 100 mg/kg, po in rat; type: ADME, organism-based; settings: in vivo
Outline: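 Oral dose-escalation PK study in rats at 10, 30, 55 and 100 mg/kg. […] The ratio compares the 10 mg/kg value with the 100 mg/kg value.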

[7] = Plasma concentration in SCID/beige mouse xenografted with human KARPAS299 cells expressing NPM-ALK at 30 mg/kg, po bid after 2 hrs post last dose by LC-MS/MS analysis; type: ADME, organism-based, KARPAS-299; parameters: dose 30 mg/kg, route oral; outline: as §1
[8] = target: NUAK family SNF1-like kinase 1 (Homo sapiens, UniProt O60285); test: Inhibition of human ARK5
NUAK family SNF1-like kinase 1, sequence (O60285 whole entry): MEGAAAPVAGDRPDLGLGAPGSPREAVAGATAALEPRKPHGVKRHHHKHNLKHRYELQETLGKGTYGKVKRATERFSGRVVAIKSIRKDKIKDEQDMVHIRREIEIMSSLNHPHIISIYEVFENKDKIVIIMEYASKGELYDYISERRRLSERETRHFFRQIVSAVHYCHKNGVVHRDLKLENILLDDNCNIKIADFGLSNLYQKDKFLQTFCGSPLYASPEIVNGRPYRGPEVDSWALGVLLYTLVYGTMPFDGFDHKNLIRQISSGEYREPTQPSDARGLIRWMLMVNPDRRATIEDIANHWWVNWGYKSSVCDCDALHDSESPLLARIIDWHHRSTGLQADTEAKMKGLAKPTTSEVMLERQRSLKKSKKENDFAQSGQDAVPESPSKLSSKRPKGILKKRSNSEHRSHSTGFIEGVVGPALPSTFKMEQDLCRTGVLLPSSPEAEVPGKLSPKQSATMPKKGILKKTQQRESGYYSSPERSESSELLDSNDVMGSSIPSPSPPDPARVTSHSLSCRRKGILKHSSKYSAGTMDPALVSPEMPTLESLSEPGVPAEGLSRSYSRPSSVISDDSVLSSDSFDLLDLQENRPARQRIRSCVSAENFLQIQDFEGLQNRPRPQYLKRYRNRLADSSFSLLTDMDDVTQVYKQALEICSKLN

[9] = target: Ribosomal protein S6 kinase alpha-6 (Homo sapiens, UniProt Q9UK32); test: Inhibition of human Rsk4
Ribosomal protein S6 kinase alpha-6, sequence (Q9UK32 whole entry): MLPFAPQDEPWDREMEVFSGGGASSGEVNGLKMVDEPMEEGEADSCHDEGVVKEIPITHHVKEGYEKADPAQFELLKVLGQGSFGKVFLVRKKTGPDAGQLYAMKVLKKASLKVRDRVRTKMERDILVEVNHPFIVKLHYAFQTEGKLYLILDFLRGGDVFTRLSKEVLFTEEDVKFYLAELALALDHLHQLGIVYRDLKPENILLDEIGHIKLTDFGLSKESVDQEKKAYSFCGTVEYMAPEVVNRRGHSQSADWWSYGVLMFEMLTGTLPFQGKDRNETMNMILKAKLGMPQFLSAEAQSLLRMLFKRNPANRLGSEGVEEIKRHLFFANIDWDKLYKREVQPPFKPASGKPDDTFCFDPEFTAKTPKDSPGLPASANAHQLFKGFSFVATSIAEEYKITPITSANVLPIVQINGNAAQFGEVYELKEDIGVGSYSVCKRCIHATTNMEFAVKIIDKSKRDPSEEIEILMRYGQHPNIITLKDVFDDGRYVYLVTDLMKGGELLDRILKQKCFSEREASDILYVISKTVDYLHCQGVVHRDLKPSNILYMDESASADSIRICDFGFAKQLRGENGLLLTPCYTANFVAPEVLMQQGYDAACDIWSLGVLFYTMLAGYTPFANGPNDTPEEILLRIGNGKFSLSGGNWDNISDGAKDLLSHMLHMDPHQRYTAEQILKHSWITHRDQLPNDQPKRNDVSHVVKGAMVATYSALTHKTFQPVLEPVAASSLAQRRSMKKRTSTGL
Outline: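 Millipore KinaseProfiler activity assays on a 259-kinase panel; kinases inhibited by ≥90% at 1 μM then taken to full IC50 determination.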

[10] = target: Serine/threonine-protein kinase Chk2 (Homo sapiens, UniProt O96017); settings: 1 uM
Serine/threonine-protein kinase Chk2, sequence (O96017 whole entry): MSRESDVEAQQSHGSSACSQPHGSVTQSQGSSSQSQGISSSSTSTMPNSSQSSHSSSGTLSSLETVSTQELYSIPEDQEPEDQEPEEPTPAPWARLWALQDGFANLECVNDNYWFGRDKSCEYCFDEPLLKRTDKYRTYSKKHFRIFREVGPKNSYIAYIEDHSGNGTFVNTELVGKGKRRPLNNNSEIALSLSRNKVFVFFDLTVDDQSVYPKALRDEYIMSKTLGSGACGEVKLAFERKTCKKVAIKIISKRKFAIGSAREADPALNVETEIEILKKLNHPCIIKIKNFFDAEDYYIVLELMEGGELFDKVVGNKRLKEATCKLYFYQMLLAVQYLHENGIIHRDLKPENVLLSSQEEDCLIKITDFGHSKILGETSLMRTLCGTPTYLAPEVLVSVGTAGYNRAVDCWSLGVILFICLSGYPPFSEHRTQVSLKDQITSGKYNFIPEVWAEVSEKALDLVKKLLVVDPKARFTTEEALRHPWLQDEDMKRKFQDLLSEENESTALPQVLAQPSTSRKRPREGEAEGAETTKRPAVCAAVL

Vd [1]: 1.8 L/kg
AUC [2]: 989 ng·h/mL
Cmax [3]: 1010 ng/mL
concentration at 2 h [5]: 686 ng/g
Ratio [6]: 9
concentration at 2 h [7]: 4270 ng/mL
IC50 [8]: 26 nM
IC50 [9]: 19 nM
inhibition [10]: > 90%
SMILES: COc1c(Nc2ncc(Cl)c(N[C@H]3[C@@H](C(N)=O)[C@@H]4C=C[C@H]3C4)n2)ccc2c1CC[C@@H](N1CCOCC1)CC2
Activity [4]: Non-toxic
